# ALR H2O2 inh: inhibitors of human ALR sulfhydryl oxidase, primary screen, biochemical, H2O2 detection, HRP-luminol luminescence, single point; purified ALR, DTT oxidation; inhibition, % (no concentration beside the values); 290,000 tested, 3.8% active;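 active means mean replicate inhibition above about 79%, with every replicate also reaching it, limit read from the data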
# PREPL inh: PREPL enzyme inhibitors, primary screen, biochemical, fluorescence polarization. AID 2751, 2010. recombinant PREPL, fluorescence polarization activity-based probe. 320,000 tested, 0.68% active. inhibition, % at 5.96 µM; in the data active means inhibition above about 43%;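 further: 0% = enzyme with DMSO and 100% = wells lacking enzyme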
# Rin1 Abl inh: inhibitors of Rin1-Abl protein binding, primary screen, biochemical, TR-FRET; Tyrosine-protein kinase ABL1 (Homo sapiens) + Ras and Rab interactor 1 (Homo sapiens), …; 360,000 tested, 0.4% active; inhibition, % at 7.35 µM; in the data active means inhibition above about 5%, passing the limit was not always enough
# Target sequence (P00519 whole entry, looked up): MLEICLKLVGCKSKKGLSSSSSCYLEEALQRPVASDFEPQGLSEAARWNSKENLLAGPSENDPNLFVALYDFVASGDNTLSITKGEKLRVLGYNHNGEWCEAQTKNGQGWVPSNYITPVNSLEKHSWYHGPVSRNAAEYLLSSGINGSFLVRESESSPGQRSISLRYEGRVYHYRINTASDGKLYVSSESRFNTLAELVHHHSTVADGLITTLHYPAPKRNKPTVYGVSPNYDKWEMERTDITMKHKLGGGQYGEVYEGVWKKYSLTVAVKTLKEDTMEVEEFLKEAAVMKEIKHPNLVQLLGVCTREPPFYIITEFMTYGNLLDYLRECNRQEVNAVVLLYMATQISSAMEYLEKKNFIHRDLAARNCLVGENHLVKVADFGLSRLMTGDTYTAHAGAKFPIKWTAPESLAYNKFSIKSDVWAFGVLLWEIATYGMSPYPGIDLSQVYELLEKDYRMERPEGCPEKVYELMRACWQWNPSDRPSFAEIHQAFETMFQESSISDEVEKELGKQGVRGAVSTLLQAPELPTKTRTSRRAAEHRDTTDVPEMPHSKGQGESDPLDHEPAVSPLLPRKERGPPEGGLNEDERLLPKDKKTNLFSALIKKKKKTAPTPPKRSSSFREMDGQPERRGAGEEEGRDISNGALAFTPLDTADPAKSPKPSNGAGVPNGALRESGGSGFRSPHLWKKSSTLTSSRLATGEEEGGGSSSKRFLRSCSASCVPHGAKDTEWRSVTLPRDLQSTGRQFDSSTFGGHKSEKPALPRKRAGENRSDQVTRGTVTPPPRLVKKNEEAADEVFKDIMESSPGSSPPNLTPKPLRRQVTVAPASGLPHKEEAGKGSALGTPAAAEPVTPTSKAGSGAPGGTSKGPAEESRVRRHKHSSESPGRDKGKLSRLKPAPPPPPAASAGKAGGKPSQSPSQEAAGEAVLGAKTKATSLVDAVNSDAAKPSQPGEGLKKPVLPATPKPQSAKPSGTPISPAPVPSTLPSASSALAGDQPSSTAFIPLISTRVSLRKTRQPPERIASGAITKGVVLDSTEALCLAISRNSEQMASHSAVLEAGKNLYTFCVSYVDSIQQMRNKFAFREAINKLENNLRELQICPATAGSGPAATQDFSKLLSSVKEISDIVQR
# Target sequence (Q13671 whole entry, looked up): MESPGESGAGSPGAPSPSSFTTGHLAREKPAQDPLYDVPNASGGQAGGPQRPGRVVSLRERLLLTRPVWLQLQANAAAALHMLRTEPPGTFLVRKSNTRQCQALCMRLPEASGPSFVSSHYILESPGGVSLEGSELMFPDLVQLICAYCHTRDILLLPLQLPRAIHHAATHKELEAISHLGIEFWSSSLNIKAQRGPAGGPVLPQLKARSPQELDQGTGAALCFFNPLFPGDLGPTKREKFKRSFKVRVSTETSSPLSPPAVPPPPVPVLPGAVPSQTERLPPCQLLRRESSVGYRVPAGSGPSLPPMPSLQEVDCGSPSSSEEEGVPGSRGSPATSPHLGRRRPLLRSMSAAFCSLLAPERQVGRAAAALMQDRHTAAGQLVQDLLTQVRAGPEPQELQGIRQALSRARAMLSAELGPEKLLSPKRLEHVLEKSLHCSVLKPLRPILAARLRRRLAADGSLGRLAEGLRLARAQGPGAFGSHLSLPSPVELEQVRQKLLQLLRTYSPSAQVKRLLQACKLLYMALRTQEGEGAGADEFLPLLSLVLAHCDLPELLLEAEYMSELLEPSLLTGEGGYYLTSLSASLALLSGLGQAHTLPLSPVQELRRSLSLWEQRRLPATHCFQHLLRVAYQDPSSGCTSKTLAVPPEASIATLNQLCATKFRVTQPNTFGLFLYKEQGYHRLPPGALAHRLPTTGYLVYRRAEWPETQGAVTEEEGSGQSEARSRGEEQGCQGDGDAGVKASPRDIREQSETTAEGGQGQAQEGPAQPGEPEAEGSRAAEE
# RBBP9 inhibitor: human RBBP9 inhibitors, primary screen, biochemical, fluorescence polarization, FP-Rh probe, HTS. inhibition, % at 7.94 µM. recombinant RBBP9. Serine hydrolase RBBP9 (Homo sapiens), O75884. 220,000 tested, 0.2% active. AID 1515, 2009;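 active means inhibition above the campaign mean of all tested compounds plus 3 SD, cut at about 14% in these data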;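 further: plate controls were DMSO wells with RBBP9 for no effect and wells lacking RBBP9 protein for full effect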
#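 Test system – recombinant human RBBP9 · Input – RBBP9 2.5 µM in dispensing solution, pre-mixing · Medium – Tris buffer pH 8.0, NaCl, Pluronic · Schedule – preincubation 30 min plus labeling 45 min at 25 °C · Measured by – fluorescence polarization · Measure – % inhibition · Controls – DMSO and no-protein wells · Replicates – one well per compound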
# UBC9 SUMO inh: inhibitors of in vitro SUMOylation cascade, primary screen, biochemical, HTRF, uHTS | SUMO-conjugating enzyme UBC9 (Homo sapiens), P63279 | HTRF SUMOylation assay, SAE1/SAE2 + UBC9 | inhibition, % at 35 µM | 290,000 tested, 0.36% active | AID 2006, 2009; in the data active means inhibition above about 50%, passing the limit was not always enough
# UBC13 inh: UBC13 polyubiquitin chain formation inhibitors, primary screen, biochemical, TR-FRET, uHTS; Ubiquitin-conjugating enzyme E2 N (Homo sapiens), P61088; inhibition, % at 20 µM; 330,000 tested, 0.47% active; AID 485273, 2010; in the data active means inhibition above about 45%, passing the limit was not always enough
# * hit, by the source's call; . = no result given. Shown are actives, neighbours in structure and some others; about 4.3% of the full set was active somewhere.
SMILES,ALR H2O2 inh,PREPL inh,Rin1 Abl inh,RBBP9 inhibitor,UBC9 SUMO inh,UBC13 inh
CN(Cc1ccccc1)C(=O)C1CCN(S(=O)(=O)c2cccc3nonc23)CC1,-5.8,-2.3,-2.7,.,14.4,-6.5
COc1cccc(CN(CC(=O)NC2CCCC2)C(=O)Cn2nnc(-c3cccs3)n2)c1,-0.5,6.8,0.6,-2.0,7.9,1.8
CC(C)(C)OC(=O)N1CCN(C(=O)c2[nH]cnc2C(=O)Nc2cccc(Cl)c2)CC1,-6.3,13.2,0.3,.,.,3.9
O=[N+]([O-])c1ccc(NN=Cc2cccc3ccccc23)nc1,.,.,-1.0,.,.,.
CCCCC[C@H](O)/C=C/[C@@H]1[C@@H](C/C=C\CCCC(=O)O)[C@@H](O)C[C@H]1O,3.7,-6.5,0.1,-10.7,-24.7,5.0
Cc1ccn2c(NC3CCCCC3)c(-c3cccc(-c4cccc(Cl)c4)c3)nc2c1,.,10.9,-0.8,.,.,15.9
O=C(CSc1nccc(=O)[nH]1)Nc1ccc(F)c(Cl)c1,99.5*,13.2,-1.0,-5.4,1.7,-0.2
Cc1ccc(F)cc1C(=O)N1CCCCC1c1cc(C(=O)NC(C)C)no1 (centres undefined),.,.,-5.8,.,.,.
CCCN(C(=O)CSc1n[nH]c(-c2ccc(OC)cc2)n1)c1c(N)n(Cc2ccccc2)c(=O)[nH]c1=O,86.5*,10.4,1.7,.,.,-1.9
Cc1ccc(OCCn2cnc3cc([N+](=O)[O-])ccc3c2=O)cc1,13.4,27.6,-4.0,-8.5,6.3,-10.3
CCOc1cc(/C=C/c2cc(C(F)(F)F)[nH]c(=O)n2)ccc1O,99.0*,-4.0,0.4,-5.9,1.1,-15.7
CC(C)(C)c1csc(NC(=O)c2c(F)c(F)c(F)c(F)c2F)n1,97.7*,-5.1,2.0,.,0.3,8.7
COc1ccc(OC)c(C(=O)/C=C/c2cccnc2)c1,1.4,-6.2,0.9,.,11.1,0.9
O=C1/C(=C/c2cccs2)SC(=S)N1NS(=O)(=O)c1ccccc1,.,-5.4,-0.6,-9.1,25.3,-12.5
FC(F)(F)c1cccc(NC(=S)NCCc2ccccn2)c1,77.4*,-1.2,-1.2,-4.3,19.7,6.5
O=C1CC(SCc2nc3ccccc3[nH]2)C(=O)N1c1ccc(F)cc1 (centres undefined),32.0,-1.7,-1.4,-0.2,-10.0,4.2
CS(=O)(=O)c1ccc(C(=O)OCC(=O)c2ccc(Cl)s2)cc1,-12.3,-5.5,-0.8,.,.,-9.9
COc1ccc(Nc2ccnc(Nc3ccc(OC)cc3)n2)cc1,97.6*,16.8,-1.6,-0.3,-11.5,37.6
CSc1ncccc1C(=O)Nc1nc(C(C)(C)C)cs1,-4.8,-1.1,-0.7,.,-2.1,1.2
CN(C(=O)CSc1nc(-c2ccc(C(C)(C)C)cc2)c(C#N)c(=O)[nH]1)C1CCCCC1,92.8*,-6.3,1.6,.,13.5,5.4
CC(C)CC1NC(=O)N(CC(=O)Nc2ccc(OCc3ccccc3)cc2)C1=O (centres undefined),.,.,-0.3,.,.,7.2
Cc1c2ccccc2cc(Cc2ccccc2)[n+]1C,7.0,4.4,-7.1,.,3.8,2.7
CC(=O)NCc1ccc(S(=O)(=O)N/N=C/c2ccc(N(C)C)cc2)cc1,97.6*,-10.9,1.7,-4.9,-15.3,0.7
N=C1CCC(=N)c2c1c(O)c1ccccc1c2O,63.3,41.0,-2.7,13.0,63.1*,-85.5
COc1cccc(N2CCN(c3ccc4nnc(CCC(=O)Nc5ccc(F)cc5F)n4n3)CC2)c1,39.3,27.7,-0.8,.,-1.2,-7.9
SMILES,ALR H2O2 inh,PREPL inh,Rin1 Abl inh,RBBP9 inhibitor,UBC9 SUMO inh,UBC13 inh
Cc1cc(C)cc(NC(=O)C(OC(=O)c2cc[n+]([O-])cc2)c2ccccc2)c1 (centres undefined),0.1,-5.2,2.6,.,.,-0.3
Cc1cccc(Nc2nc(-c3ccc(O)c(O)c3)cs2)n1,98.8*,12.1,1.6,.,0.3,7.5
CCCCc1c(O)nc(SCC(=O)c2ccccc2)n(-c2ccccc2OC)c1=O,98.7*,17.5,3.6,-2.5,6.1,-9.1
O=[N+]([O-])c1nccn1CCCCCCCCCCCN1CCOCC1,.,.,0.2,.,.,.
O=S(=O)(/N=C(/Nc1cccnc1)c1ccccc1)c1ccc(F)cc1F,15.1,17.1,1.4,.,.,-6.0
Cc1oc(-c2ccccc2)cc1C(=O)Nc1cccc(/C=C\C(=O)O)c1,95.9*,-6.5,-5.1,-12.2,13.3,-1.0
CCN(CC)S(=O)(=O)c1cccc(-c2cn3cc(C)ccc3n2)c1,60.8,6.2,-0.8,-9.8,34.3,10.9
OC(c1ccc(F)c(F)c1)c1nc(-c2ccc3c(c2)OCO3)cs1 (centres undefined),.,.,-1.2,.,.,.
COc1ccc2c(c1)c(C)cc[n+]2Cc1ccccc1,-13.0,.,-5.9,.,20.8,6.3
CC(C)c1ccc(NC(=O)Cc2c(C(=O)O)n(C)c3ccccc23)cc1,97.0*,2.1,1.5,.,-15.9,-8.1
Cc1cc(C(=O)N2CCCC(Nc3ccc(C)c(C)c3)C2)nc(C)n1 (centres undefined),.,.,-1.9,.,.,.
CCCn1c(N)c(NCCN2CCOCC2)c(=O)[nH]c1=O,99.4*,25.4,3.3,5.5,-2.6,-9.9
C=CCSc1nc2c(C(=O)OCC)nnn2c2ccccc12,-3.1,.,-2.1,.,7.6,.
COc1ccc(/C=N/NC(=O)/C(=C/c2ccccc2)CCO)cc1,63.8,-1.2,-0.1,-2.2,16.3,5.2
CCOC(=O)C1=C(COC(=O)[C@@H]2CCCN2S(=O)(=O)c2ccc(C)cc2)NC(=O)NC1C (some centres undefined),-1.1,14.1,-2.6,.,4.7,2.1
C/C(=N\Nc1nccnc1Cl)c1ccc(O)cc1,93.1*,-8.9,2.2,.,-5.5,4.3
CN1C(=O)CC(N2CCN(c3ccccc3)CC2)C1=O (centres undefined),94.2*,1.3,1.9,-11.6,.,5.2
Cc1ccn2c(NC3CCCC3)c(-c3ccncc3)nc2c1,98.4*,1.9,-6.2,-0.9,8.6,19.9
NS(=O)(=O)c1ccc(CCNc2ccn3nc(-c4cccc(C(F)(F)F)c4)cc3n2)cc1,.,.,1.1,.,.,.
CC1CCCN(C(=S)Nc2ccc(Nc3ccccc3)cc2)C1 (centres undefined),99.3*,24.6,2.1,-0.1,7.4,-9.7
O=C(Nc1cccc2ccccc12)OCc1ccccc1,.,.,-1.8,.,.,.
COc1ccccc1N1CCN(S(=O)(=O)c2cccs2)CC1,66.5,2.1,3.0,2.6,9.5,14.0
COC(=O)C(NNc1ccccc1C)(NC(=O)c1ccc(F)cc1)C(F)(F)F (centres undefined),97.9*,8.3,3.9,3.6,8.2,4.5
O=C1CC(N2CCN(c3ccccc3)CC2)C(=O)N1CCc1ccccc1 (centres undefined),95.5*,-5.3,-2.5,-2.0,6.5,-1.4
